Compounds with a hit are over-represented: about 2.6% of the library has one in this group of screens.
S100A4 MyoIIA: S100A4-myosin IIA interaction inhibition; S100A4/TAMRA-MyoIIA peptide fluorescence polarization; P26447; inhibition, % at 10.7 µM; 0.14% of 360,000 active;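 active = mean inhibition of at least 70% across replicates, with every replicate also reaching that level; inconclusive = mean inhibition reaches 70% but some replicates fall short; inactive = mean inhibition below 70%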
Target sequence (P26447 whole entry, looked up): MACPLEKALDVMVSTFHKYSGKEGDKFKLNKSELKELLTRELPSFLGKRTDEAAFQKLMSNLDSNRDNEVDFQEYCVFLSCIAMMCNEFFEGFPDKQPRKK
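Assay system: human S100A4 monomer with TAMRA-labelled myosin IIA peptide / Buffer or medium: Calcium-containing HEPES buffer, pH 7.2 / Reagent: TAMRA-labelled myosin IIA heavy-chain peptide probe, 5 nM / Compound: one dose per compound / Timing: polarization read 5 min after assay mix addition, stable 5–60 min / Benchmarks: neutral control DMSO, positive control TFP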
Env fusion inh: inhibitors of HIV Env-mediated cell fusion. AID 651610. inhibition, % at 12.3 µM. 1.1% of 360,000 active. HeLa-JRFL Env/CEM21 cell fusion, luciferase;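 active = mean replicate inhibition score of at least 50 and every replicate individually at or above 50; inconclusive = only one of the two criteria met; inactive = mean below 50 and not all replicates reaching 50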;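 also: 0% = plate neutral controls and 100% = maraviroc near 300 nM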
Ecoli rRNA inh: inhibitors of bacterial rRNA selective over humanized ribosomes; E. coli WT GFP vs humanized-ribosome RFP mutants, fluorescence, 24 h; stronger effect = lower value; DMSO median 0, no signal -100; GFP signal change (wild-type ribosome), % (concentration not given with the values); 1.6% of 350,000 active; AID 720706;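 active = significant combined selectivity score with lowered wild-type GFP, culture density cut under 30%, mutant RFP and density less affected; inactive = any of these conditions unmet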
miR122 inh: inhibitors of miR-122 in Huh7 cells. Huh7 miR-122 Renilla luciferase sensor, 48 h; neutral wells = 0, positive control = 100. activation (reporter increase), % at 12.5 µM. 0.3% of 340,000 active;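 active = mean replicate activation score at least 90 and every replicate individually at or above 90; inconclusive = only one of the two criteria met; inactive = neither criterion met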;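 also: higher luciferase means less miR-122 activity so hits act as miR-122 inhibitors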
Vif imaging: inhibitors of HIV Vif | 0.35% of 340,000 active | AID 602346 | inhibition, % at 7.49 µM | HEK293T cells, Vif self-association by quenched fluorescence, imaging, 24 h; in the data active = inhibition above about 50%, passing the limit was not always enough; inconclusive = no clear call, values can overlap the other calls; inactive = below about 31%
FN deposition inh: fibronectin deposition inhibition | 0.086% of 350,000 active | AH1F fibroblasts, Alexa488-fibronectin deposition fluorescence, overnight | inhibition, % at 12.6 µM;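 active = mean inhibition across replicates of 30% or more, regardless of how many single replicates reach that level; inconclusive = mean under 30% yet at least half of replicates reach 30%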;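 also: positive control wells lacked labelled fibronectin entirely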
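Material: AH1F fibroblast monolayer depositing Alexa488-labelled fibronectin into matrix | Input: 10000 AH1F cells/well | Medium: DMEM plus 2% serum, read in PBS | Reagent: Alexa488-fibronectin, 24 nM final in well | Compound dosing: One dose per compound, pinned | Schedule: 1 h adhesion, overnight exposure | Measured by: Fluorescence at 485 nm excitation, 525 nm emission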
AID977621: wild-type E. coli growth inhibition versus H69 humanized strain – H69 mutant RFP, wild-type GFP, cherry-pick, dose response; shares compounds with Ecoli rRNA inh; fluorescence, 24 h; activity change, negative = inhibition at 50 µM; 1,900 tested, under 10 active;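 active = Wild-type ribosome reporter drop at least double the humanized mutant ribosome reporter drop, growth loss under a set limit; inconclusive = no clear call, values can overlap the other calls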;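 also: wild-type GFP and H69 mutant RFP strains grown together 50/50 in each well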
AID977628: growth of wild-type and h24-humanized E. coli strains – h24 mutant RFP vs wild-type GFP, cherry-pick, dose response; shares compounds with Ecoli rRNA inh; E. coli WT GFP strain growth, fluorescence, 24 h; activity change, negative = inhibition at 50 µM; 1,900 tested, under 10 active; AID 977628;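 active = compound lowering the normal-ribosome reporter at least twice as much as the humanized-ribosome reporter, growth loss under a set limit; inconclusive = no clear call, values can overlap the other calls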;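 also: wild-type GFP and h24 humanized RFP strains co-cultured 1 to 1 per well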
Numbers without * were called inactive; i = inactive; ? = inconclusive; . = no result shown; [ ] = another dose, or the depositor's remark.

SMILES | S100A4 MyoIIA | Env fusion inh | Ecoli rRNA inh | miR122 inh | Vif imaging | FN deposition inh | AID977621 | AID977628
Cc1cccc(NC(=O)COc2cccc3c2CCNC3=O)c1 | -4 | -11 | -18* | 0 | 2 | -2 | -9.7 | -10
Cc1onc(-c2ccccc2)c1C(=O)Nc1ccc(NC(=O)c2c(-c3ccccc3)noc2C)cc1 | 1 | 1 | 0 | . | -8 | 2 | . | .
O=S(=O)(c1ccccc1)N1CC[C@@H]2[C@H](CO)Nc3ccc(Br)cc3[C@@H]21 | 8 | . | -42* | 7[16.7 µM] | . | -36 | -12 | .
COc1ccc(-c2cc(-c3ccccc3O)[nH]n2)cc1OC | . | i | . | 6 | -1 | . | . | .
COc1ccc(-c2nnc(Nc3nc4c(OC)cccc4s3)o2)c(OC)c1 | . | 39 | . | 4 | 0 | -2 | . | .
COc1ccc(C(=O)c2c(C)oc3ccc(O)cc23)cc1 | -1 | -1 | -22* | -6 | 3 | 5 | -17 | .
CC(Cl)C(=O)NN=C(c1ccccc1)c1ccccc1 (stereo not given) | -2 | 5 | 1 | 0 | -2 | 2 | . | .
CCn1c(SCC(=O)NCC2CCCO2)nnc1-c1c[nH]c2ccccc12 (stereo not given) | . | . | . | -4 | -20 | . | . | .
Cc1ccc(C(=O)Cn2nnc(-c3cccs3)n2)cc1 | 5 | 10 | 8 | -7 | -12 | -8 | . | .
Nc1ccccc1C#CC(=O)c1ccccc1 | 4 | -105 | -23* | . | 42 | -47 | . | ?
C=CCN(CC=C)CC(O)Cn1c2ccccc2c2ccccc21 (stereo not given) | 0 | . | -21* | . | 2 | . | -9.5 | ?
CN(Cc1ccc(Cl)s1)C(=O)CNC(=O)CNC(=O)c1ccc(Cl)cc1Cl | -1 | . | -27* | . | -6 | -2 | . | -5.2
CC(C)(C)NC(=O)C(c1ccncc1)N(Cc1ccc(F)cc1)C(=O)c1ccc(-c2ccccc2)[nH]1 (stereo not given) | -5 | -2 | -21* | . | 7 | 11 | 10 | 1.3
Fc1cccc(Cc2noc(CN3CCCCC3CCc3ccccn3)n2)c1 (stereo not given) | -1 | -5 | -25* | 0 | -8 | 1 | . | -14
COc1cc(NC(=O)COC(=O)CC(C)(C)C)c(C)cc1[N+](=O)[O-] | -3 | 9 | -22* | . | -8 | 9 | ? | .
CN(C)c1ccc2c(c1)[C@@H]1C[C@@H](CC(=O)NCc3cccc(F)c3)O[C@@H](CO)[C@@H]1O2 | 11 | -7[16.7 µM] | 0 | 4[16.7 µM] | . | . | . | .
O=C(c1cc(C(=O)N2CCOCC2)c2nc3ccccc3n2c1)c1cc(Cl)cc(Cl)c1O | -3 | 11 | -18* | -1 | -4 | 2 | . | ?
Cc1cccc(-c2ccc([C@H]3[C@H]4CN(S(=O)(=O)c5ccccc5C)CCCCN4[C@H]3CO)cc2)c1 | 4 | . | 3 | 6[16.7 µM] | . | . | -2.8 | ?
CCn1c(COc2cccc(OC)c2)nnc1SCC(=O)Nc1cc(OC)ccc1OC | -1 | 7 | -23* | 22 | -8 | -6 | -3.6 | -9.2
O=C(COC(=O)C1CC2C=CC1C2)NCCc1ccccc1 (stereo not given) | -6 | 7 | -21* | -5 | -7 | 8 | -20 | -8.4
O=C(CSc1nnc(COc2ccccc2)o1)Nc1nccs1 | -2 | -6 | -9 | -6 | 14 | 2 | . | .
Cc1ccc(Cc2c(-c3cccc(Br)c3)nc3ccc(C)cn23)cc1 | -6 | ? | -27* | . | . | -9 | 0.33 | -9
CCCC(=O)Nc1ccc2c(c1)C(=O)N(C)[C@H]1CC[C@H](CC(=O)NCCOC)O[C@@H]1CO2 | . | 0[16.7 µM] | 2 | 0[16.7 µM] | . | -17 | . | .
CCC(C)C(=O)Nc1nc2ccc(OC)cc2s1 (stereo not given) | -3 | -59 | -22* | 1 | -1 | -6 | -21 | .
C[C@@H]1CN([C@@H](C)CO)C(=O)CCCn2cc(nn2)CO[C@@H]1CN(C)C(=O)OCc1ccccc1 | . | . | -1 | -5[16.7 µM] | . | 9 | . | .
SMILES | S100A4 MyoIIA | Env fusion inh | Ecoli rRNA inh | miR122 inh | Vif imaging | FN deposition inh | AID977621 | AID977628
CN1CCN(C(=O)C[C@H]2C[C@H]3c4cc(NC(=O)c5ccc6c(c5)OCO6)ccc4O[C@H]3[C@@H](CO)O2)CC1 | 22 | 7[16.7 µM] | -2 | 3[16.7 µM] | . | . | . | .
COc1ccccc1[C@@H]1C(c2ccccc2)=NN(c2ccccc2)[C@H]1C(=O)N1CCOC1=O | 8 | 37 | 17 | 1 | 1 | . | . | .
COc1ccc2c(c1)CCc1c(C(=O)NCC(C)C)noc1-2 | -6 | -243 | -7 | -25 | 2 | -1 | . | .
CN(C(=O)CN1C(=O)NC2(CCc3ccccc32)C1=O)C1CCCCC1 (stereo not given) | -1 | -15 | -13* | -6 | 2 | 2 | ? | -14
CCc1nnc(NS(=O)(=O)c2ccc(NC(=O)c3cccc4ccccc34)cc2)s1 | -3 | 5 | -19* | 7 | 3 | . | 1.4 | ?
O=C(Cc1ccc(Cl)cc1)c1ccc(O)cc1 | 4 | -22 | -37* | . | 1 | -3 | -3.6 | ?
Cc1cc(S(=O)(=O)N(Cc2ccc3c(c2)OCO3)CC2CCCO2)ccc1-n1cnnn1 (stereo not given) | . | . | . | 52 | 10 | . | . | .
CCCNC(=O)c1noc2c1CCc1cc(OC)ccc1-2 | -4 | -91 | -28* | -12 | 9 | -4 | ? | .
O=C(CC1CC1)N[C@H]1CC[C@@H](CCNS(=O)(=O)c2ccc(F)cc2)O[C@H]1CO | -6 | -8[16.7 µM] | 3 | . | . | 4 | . | .
COC(=O)c1ccc2nc(-c3ccc(OC)c(OC)c3)c(Cc3ccc(C)cc3)n2c1 | -9 | -9 | -15* | 1 | . | -11 | -19 | .
Cc1ccc(S(=O)(=O)Nc2ccccc2NS(=O)(=O)c2ccc(C)cc2)cc1 | -3 | 2 | -27 | . | -8 | 6 | . | .
Cc1cccc(C(=O)NCC(=O)N2CC=C(c3ccccc3)CC2)c1 | 11 | -1 | -30* | -7 | -4 | 1 | 0.37 | ?
CO[C@H]1CN(C)C(=O)c2cc(NC(C)=O)ccc2OC[C@@H](C)N(Cc2ccccc2F)C[C@H]1C | 6 | 17[16.7 µM] | 4 | -2[16.7 µM] | . | -13 | . | .
